Measured values as given in ChEMBL document CHEMBL4028892, “Discovery of a 1-Methyl-3,4-dihydronaphthalene-Based Sphingosine-1-Phosphate (S1P) Receptor Agonist Ceralifimod (ONO-4641). A S1P1 and S1P5 Selective Agonist for the Treatment of Autoimmune Diseases” (J Med Chem, 2017).
pEC50, pKi: −log10 of the molar value. Activity calls are given as the source filed them. No cut-off for these calls is given here.

Assays:
[1] = Half life in cynomolgus monkey at 0.1 mg/kg, po by LC-MS/MS analysis; assay type: ADME, organism-based, Macaca fascicularis; details: in vivo
How it was run: (§1)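 Single intravenous or oral dose of 0.1 mg/kg to male Crl:CD(SD) rats and to monkeys. Values are means of three animals with SD.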

[2] = Half life in cynomolgus monkey at 0.1 mg/kg, iv by LC-MS/MS analysis; assay type: ADME, organism-based, Macaca fascicularis; details: in vivo; how it was run: as §1
[3] = Cmax in Crl:CD(SD) rat at 0.1 mg/kg, po by LC-MS/MS analysis; assay type: ADME, organism-based; design: dose 0.1 mg/kg, route oral; details: in vivo; how it was run: as §1
[4] = Cmax in bovine type 2 collagen-induced Lewis rat arthritis model at 0.1 mg/kg, po qd administered up to 27 days; assay type: ADME, organism-based; design: dose 0.1 mg/kg, route oral; details: in vivo
[5] = target: T1, Sphingosine 1-phosphate receptor 2 (Homo sapiens, UniProt O95136); experiment: Agonist activity at human S1P2 receptor expressed in CHO-K1 cells assessed as increase in S1P-stimulated calcium influx preincubated for 5 mins followed by S1P stimulation measured every 3 secs by fluorescence method; assay type: functional, cell-based
T1 sequence (O95136 whole entry): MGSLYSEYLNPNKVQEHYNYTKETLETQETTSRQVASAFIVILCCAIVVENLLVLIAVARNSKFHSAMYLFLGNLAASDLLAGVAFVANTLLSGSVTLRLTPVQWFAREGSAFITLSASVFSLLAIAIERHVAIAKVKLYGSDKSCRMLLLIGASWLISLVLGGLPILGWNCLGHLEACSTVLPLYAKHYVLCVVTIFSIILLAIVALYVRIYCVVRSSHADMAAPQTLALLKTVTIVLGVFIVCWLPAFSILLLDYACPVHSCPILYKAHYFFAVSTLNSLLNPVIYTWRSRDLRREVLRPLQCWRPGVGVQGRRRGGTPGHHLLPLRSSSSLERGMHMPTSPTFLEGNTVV

[6] = target: T2, Sphingosine 1-phosphate receptor 5 (Homo sapiens, UniProt Q9H228); experiment: Agonist activity at human S1P5 receptor expressed in CHO-K1 cells assessed as inhibition of forskolin-stimulated cAMP accumulation after 30 mins by ELISA; assay type: functional, cell-based
T2 sequence (Q9H228 whole entry): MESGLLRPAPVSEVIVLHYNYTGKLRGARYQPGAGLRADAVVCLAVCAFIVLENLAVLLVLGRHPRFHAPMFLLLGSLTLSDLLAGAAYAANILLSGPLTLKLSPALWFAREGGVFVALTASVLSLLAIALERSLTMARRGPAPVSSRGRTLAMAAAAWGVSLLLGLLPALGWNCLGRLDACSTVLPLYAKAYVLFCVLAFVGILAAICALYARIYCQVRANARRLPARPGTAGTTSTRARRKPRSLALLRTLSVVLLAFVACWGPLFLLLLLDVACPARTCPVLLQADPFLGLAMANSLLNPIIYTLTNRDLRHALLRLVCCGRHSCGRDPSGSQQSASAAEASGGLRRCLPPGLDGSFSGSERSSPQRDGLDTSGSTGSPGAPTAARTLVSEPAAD

[7] = Total clearance in cynomolgus monkey at 0.1 mg/kg, iv by LC-MS/MS analysis; assay type: ADME, organism-based, Macaca fascicularis; details: in vivo; how it was run: as §1
[8] = Plasma concentration in unrestrained conscious cynomolgus monkey at 10 mg/kg, po measured at 4 hrs; assay type: ADME, organism-based, Macaca fascicularis
How it was run: (§2)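 Single oral dose of 1, 10 or 100 mg/kg to unrestrained conscious monkeys. Heart rate was followed from 4 to 24 h after dosing and its decrease expressed against the pretreatment value. Plasma concentration was sampled at 4 and 24 h.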

[9] = AUC (infinity) in Crl:CD(SD) rat at 0.1 mg/kg, po by LC-MS/MS analysis; assay type: ADME, organism-based; design: dose 0.1 mg/kg, time infinity, route oral; details: in vivo; how it was run: as §1
[10] = target: T3, Sphingosine 1-phosphate receptor 1 (Homo sapiens, UniProt P21453); experiment: Downregulation of human S1P1 receptor expressed in CHO-K1 cell membranes assessed as concentration required to induce downregulation of receptor by 90% by flow cytometric method; assay type: cell-based
T3 sequence (P21453 whole entry): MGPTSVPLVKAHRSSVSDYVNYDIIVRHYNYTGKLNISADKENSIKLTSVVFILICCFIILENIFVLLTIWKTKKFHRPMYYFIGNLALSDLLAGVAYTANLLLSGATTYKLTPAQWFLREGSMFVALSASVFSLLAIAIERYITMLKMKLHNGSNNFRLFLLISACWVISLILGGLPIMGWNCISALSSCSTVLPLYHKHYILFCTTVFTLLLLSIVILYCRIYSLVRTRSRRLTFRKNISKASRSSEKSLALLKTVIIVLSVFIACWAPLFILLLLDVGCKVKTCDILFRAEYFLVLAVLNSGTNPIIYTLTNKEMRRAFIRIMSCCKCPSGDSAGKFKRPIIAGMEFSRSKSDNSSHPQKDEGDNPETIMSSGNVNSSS

Cynomolgus monkey [11] = experiment: Decrease in peripheral lymphocyte levels in unrestrained conscious cynomolgus monkey at 0.01 to 0.03 mg/kg, po administered as single dose measured after 4 to 24 hrs by automated hematology analyzer; assay type: functional, organism-based; details: Macaca fascicularis
How it was run: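 Single oral doses of 0.01 and 0.03 mg/kg to monkeys. Peripheral lymphocyte counts were followed from 4 to 24 h after administration.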

[12] = target: T1, Sphingosine 1-phosphate receptor 2; experiment: Displacement of [33P]-S1P from human S1P2 receptor expressed in CHO-K1 cells after 60 mins by scintillation counting method; assay type: cell-based
[13] = target: Sphingosine 1-phosphate receptor 3 (Homo sapiens, UniProt Q99500); experiment: Agonist activity at human S1P3 receptor expressed in CHO-K1 cells assessed as increase in S1P-stimulated calcium influx preincubated for 5 mins followed by S1P stimulation measured every 3 secs by fluorescence method; assay type: cell-based
Chain of Sphingosine 1-phosphate receptor 3 (Q99500 whole entry): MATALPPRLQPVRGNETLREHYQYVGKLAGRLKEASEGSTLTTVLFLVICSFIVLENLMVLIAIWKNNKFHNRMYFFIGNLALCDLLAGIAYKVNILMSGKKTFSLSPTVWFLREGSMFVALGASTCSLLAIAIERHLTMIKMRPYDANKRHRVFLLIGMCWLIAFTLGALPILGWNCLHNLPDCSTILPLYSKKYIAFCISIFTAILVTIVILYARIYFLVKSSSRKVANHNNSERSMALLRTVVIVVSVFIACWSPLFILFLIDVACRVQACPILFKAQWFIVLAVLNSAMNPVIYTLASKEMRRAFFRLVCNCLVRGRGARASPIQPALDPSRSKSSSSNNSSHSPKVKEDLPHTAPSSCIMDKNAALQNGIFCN

[14] = AUC (infinity) in cynomolgus monkey at 0.1 mg/kg, po by LC-MS/MS analysis; assay type: ADME, organism-based, Macaca fascicularis; design: dose 0.1 mg/kg, route oral, time infinity; details: in vivo; how it was run: as §1
[15] = AUC (infinity) in cynomolgus monkey at 0.1 mg/kg, iv by LC-MS/MS analysis; assay type: ADME, organism-based, Macaca fascicularis; design: dose 0.1 mg/kg, time infinity, route intravenous; details: in vivo; how it was run: as §1
[16] = target: T3, Sphingosine 1-phosphate receptor 1; experiment: Agonist activity at human S1P1 receptor expressed in CHO-K1 cells assessed as inhibition of forskolin-stimulated cAMP accumulation after 30 mins by ELISA; assay type: functional, cell-based
[17] = AUC (infinity) in Crl:CD(SD) rat at 0.1 mg/kg, iv by LC-MS/MS analysis; assay type: ADME, organism-based; design: dose 0.1 mg/kg, time infinity, route intravenous; details: in vivo; how it was run: as §1
Cynomolgus monkey [18] = experiment: Toxicity in unrestrained conscious cynomolgus monkey assessed as decrease in heart rate at 100 mg/kg, po administered as single dose measured after 4 to 24 hrs; assay type: organism-based, Macaca fascicularis; details: in vivo; how it was run: as §2
[19] = Plasma concentration in unrestrained conscious cynomolgus monkey at 100 mg/kg, po measured at 24 hrs; assay type: ADME, organism-based, Macaca fascicularis; how it was run: as §2
[20] = Volume of distribution at steady state in Crl:CD(SD) rat at 0.1 mg/kg, iv by LC-MS/MS analysis; assay type: ADME, organism-based; details: in vivo, read-out: Vdss; how it was run: as §1
[21] = Cmax in cynomolgus monkey at 0.1 mg/kg, po by LC-MS/MS analysis; assay type: ADME, organism-based, Macaca fascicularis; design: dose 0.1 mg/kg, route oral; details: in vivo; how it was run: as §1
[22] = Plasma concentration in unrestrained conscious cynomolgus monkey at 1 mg/kg, po measured at 4 hrs; assay type: ADME, organism-based, Macaca fascicularis; how it was run: as §2
Rattus norvegicus = experiment: Antiarthritic activity in bovine type 2 collagen-induced Lewis rat arthritis model at 0.1 mg/kg, po qd administered up to 27 days; assay type: functional, organism-based
How it was run: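 Female Lewis rats were immunised with bovine type II collagen in incomplete Freund's adjuvant on days 0 and 7. Compound (0.03 or 0.1 mg/kg) or 0.5% methylcellulose was given orally once daily, days 0–27. Paw oedema/erythema was scored. Groups: n = 9–10 treated/control, normal n = 5. Mean ± SE, Steel test.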

Mus musculus [23] = experiment: Decrease in peripheral lymphocyte levels in po dosed BALB/c mouse at 24 hrs by automated hematology analyzer; assay type: functional
How it was run: (§3)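 Compound given orally to 6-week-old male BALB/c mice. At 4 or 24 h, blood was taken from the abdominal aorta under ether anaesthesia and lymphocytes counted on an automated haematology analyser. Counts expressed as % of the vehicle-group mean; ED50 is the dose lowering counts to 50%. One experiment, five mice.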

[24] = Oral bioavailability in cynomolgus monkey at 0.1 mg/kg by LC-MS/MS analysis; assay type: ADME, organism-based, Macaca fascicularis; details: in vivo; how it was run: as §1
[25] = target: T3, Sphingosine 1-phosphate receptor 1; experiment: Displacement of [33P]-S1P from human S1P1 receptor expressed in CHO-K1 cells after 60 mins by scintillation counting method; assay type: cell-based
[26] = Half life in Crl:CD(SD) rat at 0.1 mg/kg, po by LC-MS/MS analysis; assay type: ADME, organism-based; details: in vivo; how it was run: as §1
[27] = target: T4, Sphingosine 1-phosphate receptor 1 (Rattus norvegicus, UniProt P48303); experiment: Displacement of [33P]-S1P from rat S1P1 receptor after 60 mins by scintillation counting method
T4 sequence (P48303 whole entry): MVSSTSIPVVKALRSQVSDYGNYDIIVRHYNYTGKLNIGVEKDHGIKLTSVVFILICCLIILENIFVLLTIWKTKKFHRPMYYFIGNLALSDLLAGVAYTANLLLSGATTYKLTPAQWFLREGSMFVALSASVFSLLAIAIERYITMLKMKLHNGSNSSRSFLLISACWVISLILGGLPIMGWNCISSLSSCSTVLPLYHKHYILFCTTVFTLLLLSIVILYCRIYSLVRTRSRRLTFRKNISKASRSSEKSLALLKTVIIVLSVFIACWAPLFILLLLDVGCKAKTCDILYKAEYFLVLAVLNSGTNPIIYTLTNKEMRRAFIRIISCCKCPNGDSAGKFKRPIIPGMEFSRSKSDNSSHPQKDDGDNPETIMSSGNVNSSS

Cynomolgus monkey [28] = experiment: Toxicity in unrestrained conscious cynomolgus monkey assessed as decrease in heart rate at 100 mg/kg, po administered as single dose measured at 4 hrs relative to control; assay type: organism-based, Macaca fascicularis; design: scale not given: the % may be the effect or the level left; details: in vivo; how it was run: as §2
[29] = Oral bioavailability in Crl:CD(SD) rat at 0.1 mg/kg by LC-MS/MS analysis; assay type: ADME, organism-based; details: in vivo; how it was run: as §1
[30] = target: T4, Sphingosine 1-phosphate receptor 1; experiment: Agonist activity at rat S1P1 receptor assessed as inhibition of forskolin-stimulated cAMP accumulation after 30 mins by ELISA; assay type: functional
[31] = Cmax in bovine type 2 collagen-induced Lewis rat arthritis model at 0.03 mg/kg, po qd administered up to 27 days; assay type: ADME, organism-based; design: dose 0.03 mg/kg, route oral; details: in vivo
[32] = Volume of distribution at steady state in cynomolgus monkey at 0.1 mg/kg, iv by LC-MS/MS analysis; assay type: ADME, organism-based, Macaca fascicularis; details: in vivo, read-out: Vdss; how it was run: as §1
[33] = target: T2, Sphingosine 1-phosphate receptor 5; experiment: Displacement of [33P]-S1P from human S1P5 receptor expressed in CHO-K1 cells after 60 mins by scintillation counting method; assay type: cell-based
Mus musculus [34] = experiment: Decrease in peripheral lymphocyte levels in po dosed BALB/c mouse at 4 hrs by automated hematology analyzer; assay type: functional; how it was run: as §3
[35] = Plasma concentration in unrestrained conscious cynomolgus monkey at 100 mg/kg, po measured at 4 hrs; assay type: ADME, organism-based, Macaca fascicularis; how it was run: as §2
[36] = Half life in Crl:CD(SD) rat at 0.1 mg/kg, iv by LC-MS/MS analysis; assay type: ADME, organism-based; details: in vivo; how it was run: as §1

half-life [1]: 29 h | half-life [2]: 30 h | Cmax [3]: 7.47 ng/mL | Cmax [4]: 21.5 nM | pEC50 [5]: < 4.52 | pEC50 [6]: 9.48 | clearance [7]: 1.06 mL/min/kg | concentration at 4 h [8]: 3570 ng/mL | AUC(0-inf) [9]: 229 ng·h/mL | Activity [10]: 25 nM | pKi [12]: < 5.26 | pEC50 [13]: < 4.52 | AUC(0-inf) [14]: 1090 ng·h/mL | AUC(0-inf) [15]: 1640 ng·h/mL | pEC50 [16]: 10.57 | AUC(0-inf) [17]: 302 ng·h/mL | concentration at 24 h [19]: 11100 ng/mL | Vd [20]: 7.15 L/kg | Cmax [21]: 28.4 ng/mL | concentration at 4 h [22]: 320 ng/mL | bioavailability [24]: 66.5% | pKi [25]: 9.20 | half-life [26]: 17 h | pKi [27]: 9.11 | bioavailability [29]: 75.9% | pEC50 [30]: 10.54 | Cmax [31]: 5.76 nM | Vd [32]: 2.66 L/kg | pKi [33]: 9.24 | concentration at 4 h [35]: 13500 ng/mL | half-life [36]: 16 h
SMILES: CCCc1ccc(COc2ccc3c(c2)CCC(CN2CC(C(=O)O)C2)=C3C)c(OC)c1
Activity (Cynomolgus monkey [11]): Active | Activity (Cynomolgus monkey [18]): Toxic | Activity (Rattus norvegicus): Active | ED50 (Mus musculus [23]): 0.029 mg/kg | Activity (Cynomolgus monkey [28]): 19% | ED50 (Mus musculus [34]): 0.018 mg/kg
